Calls of active or inactive are those of the source. The rule behind the calls is not given here.
Tests used:
[1] = Drug level in ICR mouse brain at 5 mg/kg, iv after 0.5 hrs by HPLC/MS/MS analysis; format: ADME, organism-based; set-up: dose 5 mg/kg, route intravenous; conditions: read-out: Drug uptake
[2] = Drug level in ICR mouse brain at 5 mg/kg, iv after 0.083 hrs by HPLC/MS/MS analysis; format: ADME, organism-based; set-up: dose 5 mg/kg, route intravenous; conditions: read-out: Drug uptake
[3] = AUC (0 to t) in ICR mouse at 10 mg/kg, po; format: ADME, organism-based; set-up: dose 10 mg/kg, route oral; conditions: plasma
Summary of the method: (§1)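 ICR mice given drug intravenously at 5 mg/kg or orally at 10 mg/kg. Parameters are taken from the plasma concentration–time profile: AUC(0–t), AUC(0–∞), MRT, Cmax and bioavailability.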

[4] = Drug level in ICR mouse brain at 10 mg/kg, po after 0.25 hrs by HPLC/MS/MS analysis; format: ADME, organism-based; set-up: dose 10 mg/kg, route oral; conditions: read-out: Drug uptake
[5] = Drug level in ICR mouse brain at 5 mg/kg, iv after 2 hrs by HPLC/MS/MS analysis; format: ADME, organism-based; set-up: dose 5 mg/kg, route intravenous; conditions: read-out: Drug uptake
[6] = AUC (0 to infinity) in ICR mouse at 10 mg/kg, po; format: ADME, organism-based; set-up: time infinity, dose 10 mg/kg, route oral; conditions: plasma; summary of the method: as §1
[7] = Plasma concentration in ICR mouse at 10 mg/kg, po after 0.083 hrs by HPLC/MS/MS analysis; format: ADME, organism-based; set-up: dose 10 mg/kg, route oral
[8] = Plasma concentration in ICR mouse at 5 mg/kg, iv after 8 hrs by HPLC/MS/MS analysis; format: ADME, organism-based; set-up: dose 5 mg/kg, route intravenous
Nucleic Acid [9] = test: Ratio of drug level in brain to plasma in ICR mouse at 5 mg/kg, iv after 0.5 hrs by HPLC/MS/MS analysis; format: ADME, organism-based; set-up: dose 5 mg/kg, route intravenous
Nucleic Acid [10] = test: Ratio of drug level in brain to plasma in ICR mouse at 5 mg/kg, iv after 0.25 hrs by HPLC/MS/MS analysis; format: ADME, organism-based; set-up: dose 5 mg/kg, route intravenous
[11] = Plasma concentration in ICR mouse at 10 mg/kg, po after 8 hrs by HPLC/MS/MS analysis; format: ADME, organism-based; set-up: dose 10 mg/kg, route oral
[12] = Plasma concentration in ICR mouse at 10 mg/kg, po after 6 hrs by HPLC/MS/MS analysis; format: ADME, organism-based; set-up: dose 10 mg/kg, route oral
[13] = Oral bioavailability ICR mouse at 10 mg/kg; format: ADME, organism-based; conditions: in vivo; summary of the method: as §1
[14] = Drug level in ICR mouse brain at 10 mg/kg, po after 0.5 hrs by HPLC/MS/MS analysis; format: ADME, organism-based; set-up: dose 10 mg/kg, route oral; conditions: read-out: Drug uptake
[15] = Plasma concentration in ICR mouse at 10 mg/kg, po after 0.25 hrs by HPLC/MS/MS analysis; format: ADME, organism-based; set-up: dose 10 mg/kg, route oral
[16] = Plasma concentration in ICR mouse at 10 mg/kg, po after 1 hr by HPLC/MS/MS analysis; format: ADME, organism-based; set-up: dose 10 mg/kg, route oral
[17] = Plasma concentration in ICR mouse at 10 mg/kg, po after 2 hrs by HPLC/MS/MS analysis; format: ADME, organism-based; set-up: dose 10 mg/kg, route oral
[18] = Drug level in ICR mouse brain at 10 mg/kg, po after 1 hr by HPLC/MS/MS analysis; format: ADME, organism-based; set-up: dose 10 mg/kg, route oral; conditions: read-out: Drug uptake
Nucleic Acid [19] = test: Ratio of drug level in brain to plasma in ICR mouse at 10 mg/kg, po after 1 hr by HPLC/MS/MS analysis; format: ADME, organism-based; set-up: dose 10 mg/kg, route oral
Nucleic Acid [20] = test: Ratio of drug level in brain to plasma in ICR mouse at 10 mg/kg, po after 0.5 hrs by HPLC/MS/MS analysis; format: ADME, organism-based; set-up: dose 10 mg/kg, route oral
[21] = Tmax in ICR mouse at 5 mg/kg, iv; format: ADME, organism-based; set-up: dose 5 mg/kg, route intravenous; conditions: in vivo
[22] = Plasma concentration in ICR mouse at 5 mg/kg, iv after 0.25 hrs by HPLC/MS/MS analysis; format: ADME, organism-based; set-up: dose 5 mg/kg, route intravenous
Nucleic Acid [23] = test: Ratio of drug level in brain to plasma in ICR mouse at 10 mg/kg, po after 0.25 hrs by HPLC/MS/MS analysis; format: ADME, organism-based; set-up: dose 10 mg/kg, route oral
[24] = Cmax in ICR mouse at 5 mg/kg, iv; format: ADME, organism-based; set-up: dose 5 mg/kg, route intravenous; conditions: in vivo; summary of the method: as §1
Nucleic Acid [25] = test: Ratio of drug level in brain to plasma in ICR mouse at 5 mg/kg, iv after 2 hrs by HPLC/MS/MS analysis; format: ADME, organism-based; set-up: dose 5 mg/kg, route intravenous
[26] = Plasma concentration in ICR mouse at 5 mg/kg, iv after 2 hrs by HPLC/MS/MS analysis; format: ADME, organism-based; set-up: dose 5 mg/kg, route intravenous
Nucleic Acid [27] = test: Ratio of drug level in brain to plasma in ICR mouse at 5 mg/kg, iv after 0.083 hrs by HPLC/MS/MS analysis; format: ADME, organism-based; set-up: dose 5 mg/kg, route intravenous
[28] = Plasma concentration in ICR mouse at 10 mg/kg, po after 0.5 hrs by HPLC/MS/MS analysis; format: ADME, organism-based; set-up: dose 10 mg/kg, route oral
[29] = Drug level in ICR mouse brain at 10 mg/kg, po after 0.083 hrs by HPLC/MS/MS analysis; format: ADME, organism-based; set-up: dose 10 mg/kg, route oral; conditions: read-out: Drug uptake
[30] = Cmax in ICR mouse at 10 mg/kg, po; format: ADME, organism-based; set-up: dose 10 mg/kg, route oral; conditions: in vivo; summary of the method: as §1
[31] = Plasma concentration in ICR mouse at 5 mg/kg, iv after 0.5 hrs by HPLC/MS/MS analysis; format: ADME, organism-based; set-up: dose 5 mg/kg, route intravenous
[32] = Drug level in ICR mouse brain at 10 mg/kg, po after 4 hrs by HPLC/MS/MS analysis; format: ADME, organism-based; set-up: dose 10 mg/kg, route oral; conditions: read-out: Drug uptake
[33] = Drug level in ICR mouse brain at 10 mg/kg, po after 2 hrs by HPLC/MS/MS analysis; format: ADME, organism-based; set-up: dose 10 mg/kg, route oral; conditions: read-out: Drug uptake
[34] = Tmax in ICR mouse at 10 mg/kg, po; format: ADME, organism-based; set-up: dose 10 mg/kg, route oral; conditions: in vivo
[35] = Drug level in ICR mouse brain at 5 mg/kg, iv after 0.25 hrs by HPLC/MS/MS analysis; format: ADME, organism-based; set-up: dose 5 mg/kg, route intravenous; conditions: read-out: Drug uptake
[36] = Plasma concentration in ICR mouse at 5 mg/kg, iv after 1 hr by HPLC/MS/MS analysis; format: ADME, organism-based; set-up: dose 5 mg/kg, route intravenous
[37] = AUC (0 to t) in ICR mouse at 5 mg/kg, iv; format: ADME, organism-based; set-up: dose 5 mg/kg, route intravenous; conditions: plasma; summary of the method: as §1
[38] = Drug level in ICR mouse brain at 5 mg/kg, iv after 1 hr by HPLC/MS/MS analysis; format: ADME, organism-based; set-up: dose 5 mg/kg, route intravenous; conditions: read-out: Drug uptake
Rattus norvegicus [39] = test: Antiinflammatory activity in Wistar albino rat assessed as inhibition of carrageenan-induced paw edema at 30 mg/kg intragastrically administered 1 hr before carrageenan challenge measured after 1 to 24 hrs post carrageenan challenge by plethysmometer; format: functional, organism-based
Summary of the method: (§2)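 Male Wistar albino rats, 140–160 g, eight per group, dosed i.g. as a suspension in 0.5% CMC; controls get 0.5% CMC only. 1 h later, 0.1 ml of 0.1% carrageenan in 0.9% NaCl is injected into the sub-plantar region of the right hind paw. Paw volume is read by plethysmometer hourly to 6 h and at 24 h. Inhibition (%) = (Vc − Vt)/Vc × 100 on mean volume increase; mean ± SEM.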

[40] = AUC (0 to infinity) in ICR mouse at 5 mg/kg, iv; format: ADME, organism-based; set-up: time infinity, dose 5 mg/kg, route intravenous; conditions: plasma; summary of the method: as §1
[41] = Plasma concentration in ICR mouse at 5 mg/kg, iv after 4 hrs by HPLC/MS/MS analysis; format: ADME, organism-based; set-up: dose 5 mg/kg, route intravenous
Rattus norvegicus [42] = test: Antiinflammatory activity in Wistar albino rat assessed as inhibition of carrageenan-induced paw edema at 33.6 mg/kg, ig administered 1 hr before carrageenan challenge measured after 1 to 24 hrs post carrageenan challenge by plethysmometer; format: functional, organism-based; summary of the method: as §2
[43] = Mean residence time (0 to infinity) in ICR mouse at 10 mg/kg, po; format: ADME, organism-based; set-up: dose 10 mg/kg, route oral; conditions: in vivo; summary of the method: as §1
[44] = Plasma concentration in ICR mouse at 10 mg/kg, po after 4 hrs by HPLC/MS/MS analysis; format: ADME, organism-based; set-up: dose 10 mg/kg, route oral
[45] = Plasma concentration in ICR mouse at 5 mg/kg, iv after 0.083 hrs by HPLC/MS/MS analysis; format: ADME, organism-based; set-up: dose 5 mg/kg, route intravenous

Compound: CC(C)Cc1ccc([C@H](C)C(=O)O)cc1 [DEXIBUPROFEN]
- concentration at 0.5 h [1]: 613 ng/g
- concentration at 0.083 h [2]: 1260 ng/g
- AUC(0-t) [3]: 81100 ng·h/mL
- concentration at 0.25 h [4]: 999 ng/g
- concentration at 2 h [5]: 123 ng/g
- AUC(0-inf) [6]: 81600 ng·h/mL
- concentration at 0.083 h [7]: 52.1 µg/mL
- concentration at 8 h [8]: 354 ng/mL
- BPR (Nucleic Acid [9]): 0.032 mL/g
- BPR (Nucleic Acid [10]): 0.032 mL/g
- concentration at 8 h [11]: 336 ng/mL
- concentration at 6 h [12]: 1070 ng/mL
- bioavailability [13]: 118%
- concentration at 0.5 h [14]: 1130 ng/g
- concentration at 0.25 h [15]: 33600 ng/mL
- concentration at 1 h [16]: 24000 ng/mL
- concentration at 2 h [17]: 15800 ng/mL
- concentration at 1 h [18]: 721 ng/g
- BPR (Nucleic Acid [19]): 0.031 mL/g
- BPR (Nucleic Acid [20]): 0.033 mL/g
- Tmax [21]: 4.8 min
- concentration at 0.25 h [22]: 19400 ng/mL
- BPR (Nucleic Acid [23]): 0.029 mL/g
- Cmax [24]: 34600 ng/mL
- BPR (Nucleic Acid [25]): 0.031 mL/g
- concentration at 2 h [26]: 3930 ng/mL
- BPR (Nucleic Acid [27]): 0.037 mL/g
- concentration at 0.5 h [28]: 34400 ng/mL
- concentration at 0.083 h [29]: 1340 ng/g
- Cmax [30]: 52.1 µg/mL
- concentration at 0.5 h [31]: 19800 ng/mL
- concentration at 4 h [32]: 127 ng/g
- concentration at 2 h [33]: 340 ng/g
- Tmax [34]: 4.8 min
- concentration at 0.25 h [35]: 598 ng/g
- concentration at 1 h [36]: 9960 ng/mL
- AUC(0-t) [37]: 33900 ng·h/mL
- concentration at 1 h [38]: 251 ng/g
- inhibition (Rattus norvegicus [39]): Active
- AUC(0-inf) [40]: 34500 ng·h/mL
- concentration at 4 h [41]: 927 ng/mL
- inhibition (Rattus norvegicus [42]): Active
- MRT inf [43]: 1.68 h
- concentration at 4 h [44]: 5260 ng/mL
- concentration at 0.083 h [45]: 34600 ng/mL

Reference: ChEMBL document CHEMBL1944509, “Methyl-monofluorination of ibuprofen selectively increases its inhibitory activity toward cyclooxygenase-1 leading to enhanced analgesic activity and reduced gastric damage in vivo” (Bioorg Med Chem Lett, 2011)
